Drawing on ChEMBL document CHEMBL4052675, “Synthesis, biological evaluation and molecular modeling of imidazo[1,2-a]pyridine derivatives as potent antitubulin agents” (Bioorg Med Chem, 2017), this text covers IC50 for 26 molecules.

Assay type in all cases: functional, cell-based
One assay deals with HT-29. As to the kind of experiment: Cytotoxicity against human HT-29 cells after 72 hrs by MTT assay. The conditions noted are these: HT-29, 72 h. The gist of the method:
(§1)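 Cells grown in MEM with 10% FBS; about 4×10^3 cells per well, preincubated 24 h at 37 °C in 5% CO₂, then exposed to compounds for 72 h. MTT at a […] added for 4 h at 37 °C. Formazan dissolved in DMSO; absorbance read at 492 nm against 630 nm reference. Three runs per line; IC50 reported as mean ± SD.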

Another assay deals with NCI-H460. As to the kind of experiment: Cytotoxicity against human NCI-H460 cells after 72 hrs by MTT assay. Particulars: NCI-H460, 72 h. The method in brief: as §1
Another assay has as its system A549. As to the kind of experiment: Cytotoxicity against human A549 cells after 72 hrs by MTT assay. The conditions noted are these: A549, 72 h. The gist of the method: as §1
The subject of a further assay is MKN-45. The assay is described as follows: Cytotoxicity against human MKN45 cells after 72 hrs by MTT assay. The conditions noted are these: MKN-45, 72 h. The gist of the method: as §1
The test system of a further assay is SMMC-7721. The assay is described as follows: Cytotoxicity against human SMMC7721 cells after 72 hrs by MTT assay. Particulars: SMMC-7721, 72 h. The method in brief: as §1

The structures appear in SMILES notation. pIC50: −log10 of the molar value.

Take `N#Cc1c(-c2ccc(F)cc2Cl)cc(-c2c[nH]c3ccccc23)n2cc(CNC3CCCCC3)nc12`: the pIC50 is 7.70 in the assay on HT-29; 7.10 in the assay with NCI-H460; 5.60 in the assay with A549; 5.43 with MKN-45; 5.31 in the assay with SMMC-7721.
With `CNCc1cnc2c(C#N)c(-c3ccc(OC)c(OC)c3OC)cc(-c3ccc(F)cc3F)n12`, the pIC50 in the assay with HT-29 was 7.15; in the assay on NCI-H460, 7.70; in the assay with A549, 6.89; in the assay with MKN-45, 5.57; in the assay with SMMC-7721 it was 5.93.
In the case of `CN(C)Cc1cn2c(-c3c[nH]c4ccccc34)cc(-c3ccc(F)cc3F)c(C#N)c2n1`, the pIC50 in the assay with HT-29 is 7.22; in the assay on NCI-H460, 6.72; in the assay on A549, 5.95; with MKN-45, 5.87; in the assay with SMMC-7721 it was 5.28.
For `COc1ccc(-c2cc(-c3ccc(F)cc3)n3c(CN(C)C)cnc3c2C#N)c(OC)c1OC`, in that order: 6.10, 5.03, 6.17, 5.16 and 5.52.
Take `CC(C)NCc1cn2c(-c3c[nH]c4ccccc34)cc(-c3ccc(F)cc3F)c(C#N)c2n1`: the pIC50 is 7.10 in the assay on HT-29; 6.74 with NCI-H460; 5.72 with A549; 5.48 with MKN-45; 5.18 with SMMC-7721.
For the molecule `CN1CCN(Cc2cn3c(-c4c[nH]c5ccccc45)cc(-c4ccc(F)cc4F)c(C#N)c3n2)CC1`, the pIC50 in the assay with HT-29 is 6.96; in the assay on NCI-H460, 6.77; in the assay on A549, 6.04; in the assay on MKN-45, 5.57; in the assay on SMMC-7721 it was 5.42.
On to `CCNCc1cn2c(-c3c[nH]c4ccccc34)cc(-c3ccc(F)cc3F)c(C#N)c2n1`, for which the pIC50 in the assay on HT-29 was 7.30; in the assay on NCI-H460 it was 6.82; in the assay on A549, 6.04; in the assay with MKN-45 it was 5.56; with SMMC-7721, 5.21.
For `CCN(CC)Cc1cn2c(-c3c[nH]c4ccccc34)cc(-c3ccc(F)cc3F)c(C#N)c2n1`, the pIC50 is 7.70 in the assay on HT-29; 6.96 in the assay with NCI-H460; 7.10 with A549; 5.49 with MKN-45; 5.72 in the assay with SMMC-7721.
With `CC1CCN(Cc2cn3c(-c4c[nH]c5ccccc45)cc(-c4ccc(F)cc4F)c(C#N)c3n2)CC1`, the pIC50 was 8.00 with HT-29; 6.70 in the assay on NCI-H460; 5.44 in the assay with A549; 5.58 in the assay on MKN-45; 5.45 in the assay on SMMC-7721.
Taken in the same sequence, the figures for `CCNCc1cnc2c(C#N)c(-c3ccc(OC)c(OC)c3OC)cc(-c3ccc(F)cc3)n12` were 6.04, 5.34, 5.49, 5.10 and 5.22.
In the case of `COc1ccc(-c2cc(-c3ccc(F)cc3F)n3c(CN4CCOCC4)cnc3c2C#N)c(OC)c1OC`, the pIC50 was 6.33 in the assay on HT-29; 7.10 with NCI-H460; 5.94 with A549; 5.62 in the assay on MKN-45; 5.49 with SMMC-7721.
In the case of `CCN(CC)Cc1cnc2c(C#N)c(-c3ccc(OC)c(OC)c3OC)cc(-c3ccc(F)cc3)n12`, the pIC50 with HT-29 was 5.52; in the assay on NCI-H460 it was 5.51; in the assay with A549, 5.71; in the assay on MKN-45, 4.63; in the assay on SMMC-7721 it was 5.16.
For `N#Cc1c(-c2ccc(F)cc2F)cc(-c2c[nH]c3ccccc23)n2cc(CNC3CC3)nc12`, in that order: 7.40, 6.55, 5.02, 5.43 and 5.17.
Take `COc1ccc(-c2cc(-c3ccc(F)cc3F)n3c(CN4CCC(C)CC4)cnc3c2C#N)c(OC)c1OC`: the pIC50 is 6.85 in the assay with HT-29; 7.22 in the assay with NCI-H460; 5.84 in the assay with A549; 5.77 with MKN-45; 5.46 in the assay with SMMC-7721.
Taken in the same sequence, the figures for `CNCc1cn2c(-c3c[nH]c4ccccc34)cc(-c3ccc(F)cc3F)c(C#N)c2n1` were 6.80, 6.70, 5.05, 4.74 and 4.79.
Take `CN1CCN(Cc2cn3c(-c4c[nH]c5ccccc45)cc(-c4ccc(F)cc4Cl)c(C#N)c3n2)CC1`: the negative-log IC50 (pIC50) in the assay with HT-29 is 6.85; in the assay on NCI-H460, 6.66; in the assay with A549, 5.81; with MKN-45, 5.44; in the assay with SMMC-7721, 5.15.
On to `N#Cc1c(-c2ccc(F)cc2F)cc(-c2c[nH]c3ccccc23)n2cc(CN3CCOCC3)nc12`, for which the pIC50 in the assay on HT-29 is 5.57; in the assay with NCI-H460 it was 6.72; in the assay on A549, 5.48; with MKN-45, 5.10; in the assay with SMMC-7721 it was 4.89.
For `N#Cc1c(-c2ccc(F)cc2F)cc(-c2c[nH]c3ccccc23)n2cc(CN3CCCC3)nc12`, in that order: 7.40, 7.30, 5.99, 6.32 and 5.30.
Regarding `COc1cc(-c2cc(-c3ccc(F)cc3F)n3c(CN(C)C)cnc3c2C#N)cc(OC)c1OC`, the pIC50 with HT-29 was 6.44; in the assay with NCI-H460, 6.17; with A549 it was 4.51; with MKN-45 it was 4.85; with SMMC-7721, 4.20.
Take `CCN(CC)Cc1cnc2c(C#N)c(-c3ccc(OC)c(OC)c3OC)cc(-c3ccc(F)cc3F)n12`: the pIC50 in the assay with HT-29 is 6.68; in the assay with NCI-H460, 7.22; in the assay on A549, 5.98; with MKN-45, 5.17; in the assay with SMMC-7721 it was 5.88.
Regarding `COc1ccc(-c2cc(-c3ccc(F)cc3)n3c(CN4CCOCC4)cnc3c2C#N)c(OC)c1OC`, the pIC50 with HT-29 was 5.99; in the assay with NCI-H460, 5.01; with A549, 5.45; in the assay on MKN-45 it was 4.98; with SMMC-7721, 5.39.
With `COc1ccc(-c2cc(-c3ccc(F)cc3F)n3c(CN(C)C)cnc3c2C#N)c(OC)c1OC`, the negative logarithm of the IC50 (pIC50) in the assay with HT-29 was 6.64; with NCI-H460, 6.70; in the assay on A549, 5.70; with MKN-45, 5.04; with SMMC-7721, 5.19.
Turning to `CNCc1cnc2c(C#N)c(-c3ccc(OC)c(OC)c3OC)cc(-c3ccc(F)cc3)n12`, the pIC50 is 6.08 with HT-29; 5.73 with NCI-H460; 6.15 in the assay on A549; 5.52 with MKN-45; 5.35 in the assay on SMMC-7721.
For the molecule `COc1ccc(-c2cc(-c3ccc(F)cc3)n3c(CN4CCCC4)cnc3c2C#N)c(OC)c1OC`, the pIC50 with HT-29 is 5.71; in the assay on NCI-H460 it was 4.81; in the assay with A549 it was 5.88; in the assay with MKN-45, 5.23; with SMMC-7721, 5.29.
As for `CNCc1cn2c(-c3c[nH]c4ccccc34)cc(-c3ccc(F)cc3Cl)c(C#N)c2n1`, the pIC50 is 6.92 in the assay with HT-29; 6.60 with NCI-H460; 5.98 in the assay on A549; 5.61 in the assay on MKN-45; 5.25 in the assay with SMMC-7721.
For `COc1ccc(-c2cc(-c3ccc(F)cc3)n3c(CN4CCN(C)CC4)cnc3c2C#N)c(OC)c1OC`, in that order: 5.69, 5.41, 4.91, 5.26 and 4.61.
